Among the data in ChEMBL document CHEMBL3286381 (J Med Chem, 2014) are inhibition values, retold here.

Test [1] addresses T1, Ectonucleoside triphosphate diphosphohydrolase 1 (Homo sapiens) (UniProt P49961).
T1 sequence (whole entry): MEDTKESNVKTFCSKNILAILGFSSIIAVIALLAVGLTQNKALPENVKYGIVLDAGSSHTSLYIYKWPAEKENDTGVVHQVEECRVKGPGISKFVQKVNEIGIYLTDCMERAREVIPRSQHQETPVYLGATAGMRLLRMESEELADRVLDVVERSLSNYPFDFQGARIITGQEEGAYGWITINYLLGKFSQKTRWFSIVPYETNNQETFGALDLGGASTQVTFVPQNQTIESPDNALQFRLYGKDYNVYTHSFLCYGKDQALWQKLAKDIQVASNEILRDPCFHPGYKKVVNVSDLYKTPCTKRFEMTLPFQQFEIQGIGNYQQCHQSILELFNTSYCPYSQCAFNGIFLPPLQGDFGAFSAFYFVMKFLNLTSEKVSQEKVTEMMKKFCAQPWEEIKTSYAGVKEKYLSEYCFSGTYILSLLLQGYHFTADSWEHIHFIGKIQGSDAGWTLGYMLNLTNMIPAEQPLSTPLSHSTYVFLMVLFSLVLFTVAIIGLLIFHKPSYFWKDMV
Nature of the test: Inhibition of human NTPDase-1 using ATP as substrate assessed as inorganic phosphate release at 100 uM after 15 mins relative to control. The method, boiled down: (§1)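 Protein extracts are from COS-7 cells transiently transfected with human NTPDase1, 2, 3 or 8. Extract is preincubated for 3 min at 37 °C in Tris–Ringer buffer (pH 7.3). […] Three experiments in triplicate.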

For test [2], the target named is T2, Ectonucleotide pyrophosphatase/phosphodiesterase family member 3 (Homo sapiens) (UniProt O14638).
T2 sequence (whole entry): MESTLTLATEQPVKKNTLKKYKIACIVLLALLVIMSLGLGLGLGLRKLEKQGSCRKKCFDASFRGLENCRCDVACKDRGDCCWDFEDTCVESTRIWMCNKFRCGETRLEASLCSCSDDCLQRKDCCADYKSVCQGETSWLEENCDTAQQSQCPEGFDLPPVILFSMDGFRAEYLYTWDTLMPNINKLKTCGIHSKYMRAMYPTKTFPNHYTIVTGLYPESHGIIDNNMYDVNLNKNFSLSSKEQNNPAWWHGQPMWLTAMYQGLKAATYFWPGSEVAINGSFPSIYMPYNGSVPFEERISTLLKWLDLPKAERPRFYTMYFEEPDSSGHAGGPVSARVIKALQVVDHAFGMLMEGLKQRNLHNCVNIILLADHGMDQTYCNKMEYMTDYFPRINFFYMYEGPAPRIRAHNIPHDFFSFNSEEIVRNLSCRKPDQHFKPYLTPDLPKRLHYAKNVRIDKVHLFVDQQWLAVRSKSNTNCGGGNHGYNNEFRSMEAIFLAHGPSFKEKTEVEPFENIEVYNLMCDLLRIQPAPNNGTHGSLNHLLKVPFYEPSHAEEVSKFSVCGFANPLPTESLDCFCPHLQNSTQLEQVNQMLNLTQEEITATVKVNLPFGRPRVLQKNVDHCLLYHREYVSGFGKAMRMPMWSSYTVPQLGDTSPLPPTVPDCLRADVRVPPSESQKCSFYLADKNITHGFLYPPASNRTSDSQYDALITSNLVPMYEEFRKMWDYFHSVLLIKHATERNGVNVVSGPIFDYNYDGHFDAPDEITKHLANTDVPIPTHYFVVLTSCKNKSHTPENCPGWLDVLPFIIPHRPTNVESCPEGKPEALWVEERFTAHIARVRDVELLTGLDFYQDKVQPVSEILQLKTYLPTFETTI
The test is described as follows: Inhibition of human NPP3 using pNP-TMP as substrate at 100 uM after 20 mins by reversed-phase HPLC analysis.

The target of test [3] is T3, Ectonucleotide pyrophosphatase/phosphodiesterase family member 1 (Homo sapiens) (UniProt P22413).
T3 sequence (whole entry): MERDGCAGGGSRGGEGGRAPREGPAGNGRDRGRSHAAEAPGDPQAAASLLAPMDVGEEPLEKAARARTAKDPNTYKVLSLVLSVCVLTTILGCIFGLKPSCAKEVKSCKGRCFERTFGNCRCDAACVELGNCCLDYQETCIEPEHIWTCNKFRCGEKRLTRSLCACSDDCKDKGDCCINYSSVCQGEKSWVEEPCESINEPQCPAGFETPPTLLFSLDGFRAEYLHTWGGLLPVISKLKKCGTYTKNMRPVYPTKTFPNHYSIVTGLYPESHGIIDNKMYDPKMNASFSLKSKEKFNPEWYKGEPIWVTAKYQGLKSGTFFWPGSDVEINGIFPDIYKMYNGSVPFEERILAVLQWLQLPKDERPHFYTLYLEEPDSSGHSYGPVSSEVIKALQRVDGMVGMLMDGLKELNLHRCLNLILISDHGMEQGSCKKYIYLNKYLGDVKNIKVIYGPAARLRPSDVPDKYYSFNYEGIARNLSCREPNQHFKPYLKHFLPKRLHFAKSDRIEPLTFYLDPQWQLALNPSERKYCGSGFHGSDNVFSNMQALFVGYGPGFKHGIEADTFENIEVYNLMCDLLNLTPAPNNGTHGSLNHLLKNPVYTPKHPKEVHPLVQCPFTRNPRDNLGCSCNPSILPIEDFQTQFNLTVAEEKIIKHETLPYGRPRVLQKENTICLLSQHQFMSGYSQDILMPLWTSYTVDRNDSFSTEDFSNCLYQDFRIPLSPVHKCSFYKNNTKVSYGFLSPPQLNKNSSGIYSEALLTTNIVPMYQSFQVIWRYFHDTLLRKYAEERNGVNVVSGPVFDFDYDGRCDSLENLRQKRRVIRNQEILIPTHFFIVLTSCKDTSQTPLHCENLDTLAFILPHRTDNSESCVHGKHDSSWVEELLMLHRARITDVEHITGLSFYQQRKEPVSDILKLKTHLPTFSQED
The test is described as follows: Inhibition of human NPP1 using pNP-TMP as substrate at 100 uM after 20 mins by reversed-phase HPLC analysis.

In test [4] the target is T4, Ectonucleoside triphosphate diphosphohydrolase 2 (Homo sapiens) (UniProt Q9Y5L3).
T4 sequence (whole entry): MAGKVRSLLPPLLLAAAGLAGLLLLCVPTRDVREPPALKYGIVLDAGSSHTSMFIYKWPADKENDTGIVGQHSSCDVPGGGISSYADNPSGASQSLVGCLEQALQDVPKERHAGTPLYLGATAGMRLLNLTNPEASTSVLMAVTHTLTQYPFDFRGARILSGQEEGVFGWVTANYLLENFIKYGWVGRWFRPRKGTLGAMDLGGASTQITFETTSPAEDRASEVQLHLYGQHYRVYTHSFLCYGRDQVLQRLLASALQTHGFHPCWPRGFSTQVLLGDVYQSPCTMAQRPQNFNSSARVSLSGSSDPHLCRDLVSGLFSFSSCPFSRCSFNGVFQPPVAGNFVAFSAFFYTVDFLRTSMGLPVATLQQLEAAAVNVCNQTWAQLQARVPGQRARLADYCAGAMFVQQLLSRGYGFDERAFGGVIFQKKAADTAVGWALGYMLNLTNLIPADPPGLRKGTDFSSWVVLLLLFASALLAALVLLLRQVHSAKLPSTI
Nature of the test: Inhibition of human NTPDase-2 using ATP as substrate assessed as inorganic phosphate release at 100 uM after 15 mins relative to control. A digest of the protocol:
as §1

Each structure is given as a SMILES string.

The inhibition is how much of the control response was suppressed. As for `Nc1ncnc2c1ncn2[C@@H]1O[C@H](CO[P@](O)(=S)OP(=O)(O)CP(=O)(O)O)[C@@H](O)[C@H]1O`, the inhibition in test [1] was 18.7%; in test [2], 23%; in test [3], more than 90%; in test [4], 15.4%.
On the same counts, the results for `Nc1ncnc2c1ncn2[C@@H]1O[C@H](COP(=O)(O)CP(=O)(O)OP(O)(O)=S)[C@@H](O)[C@H]1O` are 58.4%, 23%, more than 90% and 16.3%.
The matching figures for `Nc1ncnc2c1ncn2[C@@H]1O[C@H](CO[P@@](O)(=S)OP(=O)(O)CP(=O)(O)O)[C@@H](O)[C@H]1O`: 21.6%, 23%, more than 90% and 12.7%.
On the same counts, the results for `Nc1ncnc2c1ncn2[C@@H]1O[C@H](CO[P@](O)(=S)OP(=O)(O)C(Cl)(Cl)P(=O)(O)O)[C@@H](O)[C@H]1O` are 0.5%, 23%, more than 90% and 11.2%.
With `Nc1ncnc2c1ncn2[C@@H]1O[C@H](CO[P@@](O)(=S)OP(=O)(O)C(Cl)(Cl)P(=O)(O)O)[C@@H](O)[C@H]1O`, the inhibition in test [1] was 0.5%; in test [2], 23%; in test [3], more than 90%; in test [4], 9.9%.
